# Results as given in ChEMBL document CHEMBL5661972, “In vitro biological activity of a novel small-molecule inhibitor of polo-like kinase 1” (Mol Cancer Ther, 2007).
# Legend:
# [1] = tested on: NHDF; assay: Induction of cell cycle arrest in human HDF cells assessed as accumulation of cells at G1 phase at 3 micromol/L incubated for 24 hrs by propidium iodide staining based flow cytometry analysis (reference value: 57.0 %); type: toxicity; conditions: 3 µM, dose 3 µmol/L
# Outline: (§1)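 Cells seeded in six-well plates at densities that keep them in log growth (HDF 120,000, 60,000 or 30,000; H460 100,000, 50,000 or 25,000 per well for 24, 48 or 72 h). Treated with 1 or 3 μmol/L. Floating and adherent cells collected, ethanol-fixed, permeabilized with Triton X-100 and stained with propidium iodide. DNA content read by flow cytometry as % singlet cells.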
# [2] = Selectivity ratio of IC50 for cytotoxicity against human HDF cells to IC50 for antiproliferative activity against human HN5 cells; type: toxicity, cell-based; conditions: HDF cells versus HN5 cells
# [3] = target: Proto-oncogene tyrosine-protein kinase Src (Homo sapiens, UniProt P12931); assay: Inhibition of c-src (unknown origin)
# [4] = Selectivity ratio of IC50 for cytotoxicity against human HDF cells to IC50 for antiproliferative activity against human A549 cells; type: toxicity, cell-based; conditions: HDF cells versus A549 cells, read-out: Ratio IC50
# [5] = tested on: NHDF; assay: Induction of cell cycle arrest in human HDF cells assessed as accumulation of cells at G2-M phase at 3 micromol/L incubated for 72 hrs by propidium iodide staining based flow cytometry analysis (reference value: 8.2 %); type: toxicity; conditions: 3 µM, dose 3 µmol/L; outline: as §1
# [6] = tested on: NHDF; assay: Induction of cell cycle arrest in human HDF cells assessed as accumulation of cells at S phase at 3 micromol/L incubated for 24 hrs by propidium iodide staining based flow cytometry analysis (reference value: 13.2 %); type: toxicity; conditions: 3 µM, dose 3 µmol/L; outline: as §1
# [7] = target: Mitogen-activated protein kinase 11 (Homo sapiens, UniProt Q15759); assay: Inhibition of p38beta (unknown origin)
# [8] = tested on: NCI-H460; assay: Induction of cell cycle arrest in human NCI-H460 cells assessed as accumulation of cells at S phase at 1 micromol/L incubated for 48 hrs by propidium iodide staining based flow cytometry analysis (reference value: 18.5 %); type: functional; conditions: dose 1 µmol/L, at 1 µM
# [9] = target: Mitogen-activated protein kinase 14 (Homo sapiens, UniProt Q16539); assay: Inhibition of p38alpha (unknown origin)
# [10] = tested on: NCI-H460; assay: Induction of cell cycle arrest in human NCI-H460 cells assessed as accumulation of cells at Sub-2N phase at 3 micromol/L incubated for 48 hrs by propidium iodide staining based flow cytometry analysis (reference value: 2.5 %); type: functional; conditions: dose 3 µmol/L, at 3 µM
# [11] = Selectivity ratio of IC50 for cytotoxicity against human HDF cells to IC50 for antiproliferative activity against human RKO cells; type: toxicity, cell-based; conditions: HDF cells versus RKO cells, read-out: Ratio IC50
# [12] = tested on: NHDF; assay: Induction of cell cycle arrest in human HDF cells assessed as accumulation of cells at G1 phase at 1 micromol/L incubated for 24 hrs by propidium iodide staining based flow cytometry analysis (reference value: 57.0 %); type: toxicity; conditions: 1 µM, dose 1 µmol/L; outline: as §1
# [13] = tested on: NHDF; assay: Induction of cell cycle arrest in human HDF cells assessed as accumulation of cells at Sub-2N phase at 1 micromol/L incubated for 48 hrs by propidium iodide staining based flow cytometry analysis (reference value: 0.5 %); type: toxicity; conditions: 1 µM, dose 1 µmol/L; outline: as §1
# [14] = tested on: NHDF; assay: Induction of cell cycle arrest in human HDF cells assessed as accumulation of cells at G1 phase at 3 micromol/L incubated for 72 hrs by propidium iodide staining based flow cytometry analysis (reference value: 85.6 %); type: toxicity; conditions: 3 µM, dose 3 µmol/L; outline: as §1
# [15] = tested on: NHDF; assay: Induction of cell cycle arrest in human HDF cells assessed as accumulation of cells at G2-M phase at 1 micromol/L incubated for 48 hrs by propidium iodide staining based flow cytometry analysis (reference value: 14.3 %); type: toxicity; conditions: 1 µM, dose 1 µmol/L; outline: as §1
# [16] = Selectivity ratio of IC50 for cytotoxicity against human HDF cells to IC50 for antiproliferative activity against human NCI-H460 cells; type: toxicity, cell-based; conditions: HDF cells versus NCI-H460 cells, read-out: Ratio IC50
# Outline: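 HDF (5,000/well) and H460 (2,000/well) cells exposed 3 days to 3-fold dilutions (30–0.00152 μmol/L) in medium with 5% FBS, gentamicin and 0.3% DMSO (low-glucose DMEM for HDF, RPMI 1640 for H460); vehicle controls growing logarithmically. IC50 from each line gives the HDF/H460 ratio.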
# [17] = tested on: NHDF; assay: Induction of cell cycle arrest in human HDF cells assessed as accumulation of cells at >4N phase at 3 micromol/L incubated for 72 hrs by propidium iodide staining based flow cytometry analysis (reference value: 1.4 %); type: toxicity; conditions: 3 µM, dose 3 µmol/L; outline: as §1
# [18] = tested on: NHDF; assay: Induction of cell cycle arrest in human HDF cells assessed as accumulation of cells at Sub-2N phase at 3 micromol/L incubated for 72 hrs by propidium iodide staining based flow cytometry analysis (reference value: 0.7 %); type: toxicity; conditions: 3 µM, dose 3 µmol/L; outline: as §1
# [19] = tested on: NCI-H460; assay: Induction of cell cycle arrest in human NCI-H460 cells assessed as accumulation of cells at Sub-2N phase at 3 micromol/L incubated for 24 hrs by propidium iodide staining based flow cytometry analysis (reference value: 4.0 %); type: functional; conditions: dose 3 µmol/L, at 3 µM
# [20] = tested on: NHDF; assay: Induction of cell cycle arrest in human HDF cells assessed as accumulation of cells at S phase at 1 micromol/L incubated for 72 hrs by propidium iodide staining based flow cytometry analysis (reference value: 3.6 %); type: toxicity; conditions: 1 µM, dose 1 µmol/L; outline: as §1
# [21] = tested on: HeLa; assay: Inhibition of p53-PLK1 in human HeLa cells assessed as inhibition of p53 phosphorylation at Ser15 residue by Western blotting analysis; type: cell-based; conditions: dose 0.0015-30 µM
# Outline: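 HeLa cells with tet-inducible p53-PLK1 fusion induced overnight with 125 ng/mL doxycycline, then treated 6 h with 3-fold dilutions (30–0.00152 μmol/L). Lysates resolved on 4–12% Bis-Tris gels, transferred to nitrocellulose, probed for phospho-Ser15 p53 or total p53.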
# [22] = tested on: HeLa; assay: Antiproliferative activity against human HeLa cells assessed as inhibition of cell growth; type: functional, cell-based
# [23] = tested on: NCI-H460; assay: Induction of cell cycle arrest in human NCI-H460 cells assessed as accumulation of cells at >4N phase at 1 micromol/L incubated for 72 hrs by propidium iodide staining based flow cytometry analysis (reference value: 0.9 %); type: functional; conditions: dose 1 µmol/L, at 1 µM; outline: as §1
# [24] = Selectivity ratio of IC50 for cytotoxicity against human HDF cells to IC50 for antiproliferative activity against human MCF7 cells; type: toxicity, cell-based; conditions: HDF cells versus MCF7 cells, read-out: Ratio IC50
# [25] = Cytotoxicity against human HDF cells assessed as outgrowth of cells at 3.3 micromol/L incubated for 72 hrs by methylene blue staining based analysis relative to control; type: toxicity, cell-based; conditions: HDF cells (NHDF, human dermal fibroblasts), dose 3.3 µmol/L, read-out: Activity
# Outline: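 HDF seeded at 1,300 and H460 at 600 per well in 96-well plates. After 24 h, exposed to vehicle (0.3% DMSO) or compound at 0.37–30 μmol/L for 72 h. Wells were then washed with PBS and refed with drug-free medium containing gentamicin. Regrowth was followed by methylene blue staining at set time points over 13 days in total.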
# [26] = target: Vascular endothelial growth factor receptor 2 (Homo sapiens, UniProt P35968); assay: Inhibition of VEGFR2 (unknown origin)
# [27] = tested on: NHDF; assay: Induction of cell cycle arrest in human HDF cells assessed as accumulation of cells at >4N phase at 3 micromol/L incubated for 48 hrs by propidium iodide staining based flow cytometry analysis (reference value: 3.0 %); type: toxicity; conditions: 3 µM, dose 3 µmol/L; outline: as §1
# Sequence of Vascular endothelial growth factor receptor 2 (P35968 whole entry): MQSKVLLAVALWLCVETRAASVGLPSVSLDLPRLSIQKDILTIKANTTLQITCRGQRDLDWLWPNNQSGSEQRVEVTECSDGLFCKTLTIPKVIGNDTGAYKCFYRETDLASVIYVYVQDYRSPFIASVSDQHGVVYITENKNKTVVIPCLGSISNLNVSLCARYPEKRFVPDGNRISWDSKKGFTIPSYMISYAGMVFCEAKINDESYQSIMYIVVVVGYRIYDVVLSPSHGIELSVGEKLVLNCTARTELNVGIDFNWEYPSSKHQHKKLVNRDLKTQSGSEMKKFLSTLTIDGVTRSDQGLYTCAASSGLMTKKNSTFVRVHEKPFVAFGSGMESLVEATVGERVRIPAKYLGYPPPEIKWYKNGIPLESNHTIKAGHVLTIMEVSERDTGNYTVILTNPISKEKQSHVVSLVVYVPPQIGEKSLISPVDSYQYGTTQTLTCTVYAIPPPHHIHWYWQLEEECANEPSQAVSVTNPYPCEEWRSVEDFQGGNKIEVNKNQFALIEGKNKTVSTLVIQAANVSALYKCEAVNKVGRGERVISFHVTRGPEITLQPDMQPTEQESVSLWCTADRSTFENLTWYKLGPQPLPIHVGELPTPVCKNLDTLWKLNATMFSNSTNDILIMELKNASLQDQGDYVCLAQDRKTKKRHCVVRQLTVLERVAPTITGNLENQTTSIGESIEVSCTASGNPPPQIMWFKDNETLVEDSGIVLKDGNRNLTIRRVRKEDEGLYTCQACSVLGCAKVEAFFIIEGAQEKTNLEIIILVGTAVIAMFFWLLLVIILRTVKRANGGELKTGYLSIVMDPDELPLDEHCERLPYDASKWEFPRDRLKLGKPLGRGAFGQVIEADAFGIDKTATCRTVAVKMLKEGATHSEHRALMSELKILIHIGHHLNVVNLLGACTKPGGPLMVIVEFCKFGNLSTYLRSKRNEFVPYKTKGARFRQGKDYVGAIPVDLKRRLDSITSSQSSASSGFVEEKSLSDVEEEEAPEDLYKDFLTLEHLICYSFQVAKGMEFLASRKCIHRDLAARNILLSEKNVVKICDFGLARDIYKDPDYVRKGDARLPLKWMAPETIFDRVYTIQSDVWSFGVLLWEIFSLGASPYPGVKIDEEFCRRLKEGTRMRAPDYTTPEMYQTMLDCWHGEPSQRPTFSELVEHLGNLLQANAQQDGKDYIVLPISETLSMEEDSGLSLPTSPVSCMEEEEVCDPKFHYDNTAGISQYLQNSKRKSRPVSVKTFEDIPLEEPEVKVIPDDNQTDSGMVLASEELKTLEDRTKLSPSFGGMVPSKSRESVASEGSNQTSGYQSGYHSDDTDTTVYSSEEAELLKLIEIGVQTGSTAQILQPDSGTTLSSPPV
# Sequence of Mitogen-activated protein kinase 11 (Q15759 whole entry): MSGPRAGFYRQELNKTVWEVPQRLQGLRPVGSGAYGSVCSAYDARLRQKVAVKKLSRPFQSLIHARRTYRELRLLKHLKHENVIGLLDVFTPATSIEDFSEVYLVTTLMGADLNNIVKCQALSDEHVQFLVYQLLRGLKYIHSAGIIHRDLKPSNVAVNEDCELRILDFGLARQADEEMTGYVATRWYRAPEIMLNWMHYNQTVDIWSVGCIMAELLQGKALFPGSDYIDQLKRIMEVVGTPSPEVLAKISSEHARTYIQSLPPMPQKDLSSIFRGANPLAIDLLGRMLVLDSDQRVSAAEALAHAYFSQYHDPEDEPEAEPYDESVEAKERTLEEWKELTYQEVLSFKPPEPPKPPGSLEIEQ
# Sequence of Mitogen-activated protein kinase 14 (Q16539 whole entry): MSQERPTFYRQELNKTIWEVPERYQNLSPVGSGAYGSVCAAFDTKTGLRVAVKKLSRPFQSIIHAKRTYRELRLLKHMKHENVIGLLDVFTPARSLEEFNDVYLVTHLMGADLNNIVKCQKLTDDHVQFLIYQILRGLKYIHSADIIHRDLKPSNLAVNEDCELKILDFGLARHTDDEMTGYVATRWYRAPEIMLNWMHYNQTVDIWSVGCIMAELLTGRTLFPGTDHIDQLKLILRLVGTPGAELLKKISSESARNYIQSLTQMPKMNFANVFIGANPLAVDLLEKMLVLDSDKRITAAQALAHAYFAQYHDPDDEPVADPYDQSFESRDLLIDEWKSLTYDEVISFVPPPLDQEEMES
# Sequence of Proto-oncogene tyrosine-protein kinase Src (P12931 2-536 limits assumed): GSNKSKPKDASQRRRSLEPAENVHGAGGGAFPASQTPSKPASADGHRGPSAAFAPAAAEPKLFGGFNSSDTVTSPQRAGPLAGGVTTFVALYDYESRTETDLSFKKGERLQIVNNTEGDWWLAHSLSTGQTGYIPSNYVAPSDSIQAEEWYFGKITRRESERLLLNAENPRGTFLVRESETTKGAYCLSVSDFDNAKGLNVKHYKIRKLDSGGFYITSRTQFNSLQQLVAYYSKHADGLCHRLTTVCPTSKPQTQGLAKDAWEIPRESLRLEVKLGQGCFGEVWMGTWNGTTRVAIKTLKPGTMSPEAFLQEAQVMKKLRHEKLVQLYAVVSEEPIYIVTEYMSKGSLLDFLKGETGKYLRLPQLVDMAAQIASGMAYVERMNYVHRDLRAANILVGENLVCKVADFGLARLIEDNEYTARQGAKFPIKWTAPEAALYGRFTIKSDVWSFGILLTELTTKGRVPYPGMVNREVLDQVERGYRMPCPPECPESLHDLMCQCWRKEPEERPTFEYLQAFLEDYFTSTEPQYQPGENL
structure (smiles),measurement,setting,value
COc1cc2ncn(-c3cc(OCc4ccccc4C(F)(F)F)c(C(N)=O)s3)c2cc1OC [GW843682X],Activity,[1],21.1%
same,selectivity ratio,[2],9
same,IC50,[3],> 10000 nM
same,selectivity ratio,[4],> 10
same,Activity,[5],52.7%
same,Activity,[6],4.2%
same,IC50,[7],> 10000 nM
same,Activity,[8],24.3%
same,IC50,[9],> 10000 nM
same,Activity,[10],20.3%
same,selectivity ratio,[11],> 10
same,Activity,[12],54.2%
same,Activity,[13],0.9%
same,Activity,[14],5.6%
same,Activity,[15],27%
same,selectivity ratio,[16],> 10
same,Activity,[17],19.1%
same,Activity,[18],9.1%
same,Activity,[19],24.1%
same,Activity,[20],6.7%
same,inhibition,[21],Dose-Dependent Effect
same,IC50,[22],110 nM
same,Activity,[23],58.6%
same,selectivity ratio,[24],> 10
same,"viability at 72 h, 3.3 µM",[25],~30%
same,IC50,[26],360 nM
same,Activity,[27],11.2%
